Experimental data: ChEMBL document CHEMBL1142559, “ent-halimane diterpenes and a guaiane sesquiterpene from Cladogynos orientalis” (J Nat Prod, 2005)

Key:
NCI-H187 = test: Cytotoxicity against human NCI-H187 cells after 72 hrs by SRB assay; format: functional, cell-based; conditions: NCI-H187, 72 h
Procedure, shortened: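 Small cell lung cancer NCI-H187 cells exposed at 37 °C for 72 h, then sulforhodamine B added for read-out; IC50 given in µg/mL; ellipticine as reference substance.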

[1] = system: Mycobacterium tuberculosis; test: Antitubercular activity against Mycobacterium tuberculosis H37Ra; format: functional
Procedure, shortened: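 Microplate alamar blue assay with M. tuberculosis H37Ra as test organism; MIC recorded in µg/mL; isoniazid and kanamycin sulfate served as reference drugs.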

Row | Structure (SMILES) | IC50 (NCI-H187) [µg/mL] | MIC [1] [µg/mL]
1 | COC(=O)[C@@]1(C)CC(=O)C=C2[C@@]3(C)C=C(c4ccoc4)O[C@]21CC[C@H]3C | < 5 | < 12.5
2 | C[C@@H]1CCC2=C(C[C@H]3C[C@]2(C)C(=O)O3)[C@@]1(C)CC(=O)c1ccoc1 | < 5 | < 12.5
3 | C[C@@H]1CCC2=C(C[C@H]3C[C@]2(C)C(=O)O3)[C@@]1(C)CCc1ccoc1 | < 5 | < 12.5
4 | C[C@@H]1CCC2=C(CCC[C@]2(C)C(=O)O)[C@@]1(C)CCc1ccoc1 | < 5 | < 12.5
